ChEMBL document CHEMBL1136138, “HIV protease inhibitors with picomolar potency against PI-Resistant HIV-1 by extension of the P3 substituent” (Bioorg Med Chem Lett, 2003)

Key:
[1] = target: T1, Human immunodeficiency virus type 1 protease (Human immunodeficiency virus 1, UniProt Q72874); experiment: Inhibitory activity against HIV-1 Protease from PI-resistant HIV-1 (strain K-60C)
[2] = Half life period was determine after peroral administration at 10 mpk in dog; assay type: ADME, organism-based, Canis lupus familiaris; details: in vivo, po, 10 mg/kg
[3] = Oral bioavailability in dog (dose 10 mg/kg); assay type: ADME, organism-based, Canis lupus familiaris; details: in vivo
[4] = In vitro intrinsic clearance in human liver microsome; assay type: ADME; details: liver microsomes
[5] = system: MT4; experiment: Compound was tested for their ability to inhibit spread of PI-resistant HIV-1 (strain V-60C) viral infection in MT-4 human T-lymphoidcell; assay type: functional; details: read-out: CIC95
Outline: (§1)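 Spread of infection was measured in MT4 human T-lymphoid cells infected with viral constructs derived from the resistant clinical strains. The value is CIC95, the concentration that inhibits 95% of viral spread. "≤" and "≥" values are the lowest and highest concentrations tested.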

[6] = system: Canis familiaris; experiment: (§2) Area under curve was determine after peroral administration at 10 mpk in dog; assay type: ADME, organism-based, Canis lupus familiaris; details: in vivo, po, 10 mg/kg
[7] = system: MT4; experiment: Compound was tested for their ability to inhibit spread of PI-resistant HIV-1 (strain Q-18C) viral infection in MT-4 human T-lymphoidcell; assay type: functional; details: read-out: CIC95; outline: as §1
[8] = system: Canis familiaris; experiment: (§3) Plasma clearance after peroral administration at 10 mpk in dog; assay type: ADME, organism-based, Canis lupus familiaris; details: in vivo, po, 10 mg/kg
[9] = Cmax was determine after peroral administration at 10 mpk in dog; assay type: ADME, organism-based, Canis lupus familiaris; set-up: dose 10 mpk, route oral; details: in vivo, po, 10 mg/kg
[10] = target: T1, Human immunodeficiency virus type 1 protease; experiment: Inhibitory activity against HIV-1 Protease from PI-resistant HIV-1 (strain Q-18C)
[11] = system: MT4; experiment: Compound was tested for their ability to inhibit spread of PI-resistant HIV-1 (strain K-60C) viral infection in MT-4 human T-lymphoidcell; assay type: functional; details: read-out: CIC95; outline: as §1
[12] = target: Cytochrome P450 3A4 (Homo sapiens, UniProt P08684); experiment: In vitro inhibition of human liver microsome Cytochrome P450 3A4
Sequence of Cytochrome P450 3A4 (P08684 whole entry): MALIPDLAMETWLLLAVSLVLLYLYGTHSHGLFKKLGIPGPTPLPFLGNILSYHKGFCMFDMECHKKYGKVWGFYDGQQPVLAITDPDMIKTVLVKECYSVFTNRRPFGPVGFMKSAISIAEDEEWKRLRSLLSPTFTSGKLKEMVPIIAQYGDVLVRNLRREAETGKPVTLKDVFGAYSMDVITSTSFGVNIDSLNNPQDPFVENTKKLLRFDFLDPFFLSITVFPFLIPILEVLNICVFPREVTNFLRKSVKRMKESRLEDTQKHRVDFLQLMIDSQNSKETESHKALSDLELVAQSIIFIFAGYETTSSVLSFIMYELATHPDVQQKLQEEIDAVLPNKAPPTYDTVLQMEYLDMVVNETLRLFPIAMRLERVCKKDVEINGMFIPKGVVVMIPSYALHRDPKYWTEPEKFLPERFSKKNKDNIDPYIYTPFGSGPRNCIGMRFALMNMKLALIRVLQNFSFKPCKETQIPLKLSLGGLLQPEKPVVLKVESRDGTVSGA

[13] = target: T1, Human immunodeficiency virus type 1 protease; experiment: Inhibitory activity against HIV-1 Protease from PI-resistant HIV-1 (strain V-18C)
[14] = target: Cytochrome P450 2C9 (Homo sapiens, UniProt P11712); experiment: In vitro inhibition of human liver microsome Cytochrome P450 2C9; assay type: ADME, microsomes
Sequence of Cytochrome P450 2C9 (P11712 whole entry): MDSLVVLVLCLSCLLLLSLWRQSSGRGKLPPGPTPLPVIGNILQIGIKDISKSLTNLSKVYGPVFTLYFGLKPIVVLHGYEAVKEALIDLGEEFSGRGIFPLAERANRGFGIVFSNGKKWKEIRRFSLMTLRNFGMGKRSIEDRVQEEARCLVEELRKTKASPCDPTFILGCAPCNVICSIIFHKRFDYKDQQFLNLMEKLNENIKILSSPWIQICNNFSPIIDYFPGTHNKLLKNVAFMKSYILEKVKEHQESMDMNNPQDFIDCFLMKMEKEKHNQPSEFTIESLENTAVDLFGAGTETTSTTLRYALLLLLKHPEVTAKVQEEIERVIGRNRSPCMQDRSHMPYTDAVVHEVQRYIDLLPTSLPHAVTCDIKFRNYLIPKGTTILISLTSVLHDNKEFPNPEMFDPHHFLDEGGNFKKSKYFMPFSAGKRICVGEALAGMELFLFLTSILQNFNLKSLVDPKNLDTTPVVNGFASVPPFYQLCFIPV

[15] = target: Cytochrome P450 2D6 (Homo sapiens, UniProt P10635); experiment: In vitro inhibition of human liver microsome Cytochrome P450 2D6; assay type: ADME, microsomes
Sequence of Cytochrome P450 2D6 (P10635 whole entry): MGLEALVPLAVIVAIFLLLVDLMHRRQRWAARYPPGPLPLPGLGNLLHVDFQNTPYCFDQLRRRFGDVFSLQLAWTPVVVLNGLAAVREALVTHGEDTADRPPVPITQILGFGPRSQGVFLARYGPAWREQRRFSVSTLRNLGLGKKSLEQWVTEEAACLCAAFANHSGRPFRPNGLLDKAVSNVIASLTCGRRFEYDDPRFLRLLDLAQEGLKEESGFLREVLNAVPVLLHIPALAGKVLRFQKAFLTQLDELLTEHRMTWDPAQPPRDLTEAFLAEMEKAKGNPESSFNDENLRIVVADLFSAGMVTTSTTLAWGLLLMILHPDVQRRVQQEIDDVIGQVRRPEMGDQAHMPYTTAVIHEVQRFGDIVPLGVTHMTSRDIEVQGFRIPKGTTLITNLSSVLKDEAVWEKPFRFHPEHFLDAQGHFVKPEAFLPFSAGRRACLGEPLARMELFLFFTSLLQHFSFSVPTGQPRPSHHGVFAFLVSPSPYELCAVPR

[16] = system: MT4; experiment: Compound was tested for their ability to inhibit spread of wild-type NL4-3 viral infection in MT-4 human T-lymphoidcell; assay type: functional; details: read-out: CIC95
Outline: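 Viral spread assay in MT4 human T-lymphoid cells infected with a viral construct derived from wild-type NL4-3. The read-out is CIC95, the concentration that blocks 95% of the spread of infection. Values marked ≤ or ≥ are the lowest or highest concentrations tested.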

[17] = target: T1, Human immunodeficiency virus type 1 protease; experiment: Inhibitory activity against HIV-1 Protease from wild-type NL4-3 virus
[18] = Half life period was determine after peroral administration at 5 mpk in dog; assay type: ADME, organism-based, Canis lupus familiaris; details: in vivo, po, 5 mg/kg
[19] = system: MT4; experiment: Compound was testedm for their ability to inhibit spread of PI-resistant HIV-1 (strain V-60C) viral infection in MT-4 human T-lymphoidcell; assay type: functional; details: read-out: CIC95; outline: as §1
[20] = Cmax was determine after peroral administration at 5 mg/kg in dog; assay type: ADME, organism-based, Canis lupus familiaris; set-up: dose 5 mg/kg, route oral; details: in vivo, po
[21] = system: Canis familiaris; experiment: Plasma clearance after peroral administration at 5 mpk in dog; assay type: ADME, organism-based, Canis lupus familiaris; details: in vivo, po, 5 mg/kg
[22] = Oral bioavailability in dog (dose 5 mg/kg); assay type: ADME, organism-based, Canis lupus familiaris; details: in vivo
[23] = system: Canis familiaris; experiment: (§4) Area under curve was determine after peroral administration at 5 mpk in dog; assay type: ADME, organism-based, Canis lupus familiaris; details: in vivo, po, 5 mg/kg
[24] = Area under curve was determine after peroral administration at 10 mpk in Rhesus; assay type: ADME; details: cercopithecidae, in vivo, po, 10 mg/kg
[25] = Cmax was determine after peroral administration at 10 mpk in Rhesus; assay type: ADME, organism-based; set-up: dose 10 mpk, route oral; details: cercopithecidae, in vivo, po, 10 mg/kg
[26] = Oral bioavailability after peroral administration at 5 mpk in Dog; assay type: ADME, organism-based, Canis lupus familiaris; details: in vivo, 5 mg/kg
[27] = Oral bioavailability in Rhesus monkey (dose 10 mg/kg p.o.); assay type: ADME, organism-based, Macaca mulatta; details: in vivo
[28] = Half life period was determine after peroral administration at 10 mpk in Rhesus; assay type: ADME, organism-based; details: cercopithecidae, in vivo, po, 10 mg/kg
[29] = Cmax was determine after peroral administration at 5 mpk in dog; assay type: ADME, organism-based, Canis lupus familiaris; set-up: dose 5 mpk, route oral; details: in vivo, po, 5 mg/kg
[30] = Plasma clearance after peroral administration at 10 mpk in Rhesus; assay type: ADME, organism-based; details: cercopithecidae, po, 10 mg/kg, read-out: Clp
[31] = Plasma clearance after peroral administration at 5 mg/kg in dog; assay type: ADME, organism-based, Canis lupus familiaris; set-up: dose 5 mg/kg, route oral; details: po, read-out: Clp
[32] = as §4; assay type: ADME, organism-based, Canis lupus familiaris; details: in vivo, po, 5 mg/kg
[33] = as §2; assay type: ADME, organism-based, Canis lupus familiaris; details: in vivo, po, 10 mg/kg
[34] = as §3; assay type: ADME, organism-based, Canis lupus familiaris; details: plasma, po, 10 mg/kg, read-out: Clp

| SMILES | IC50 [1] [nM] | half-life [2] [min] | bioavailability [3] [%] | CLint scaled [4] [mL/min/kg] | IC95 [5] [nM] | IC95 [7] [nM] | IC50 [10] [nM] | IC95 [11] [nM] | IC50 [12] [nM] | IC50 [13] [nM] | IC50 [14] [nM] | IC50 [15] [nM] | IC95 [16] [nM] | IC50 [17] [nM] | half-life [18] [min] | Cmax [20] [µM] | Clp [21] [mL/min/kg] | bioavailability [22] [%] | AUC [23] [µM·h] | other results |
| --- | --- | --- | --- | --- | --- | --- | --- | --- | --- | --- | --- | --- | --- | --- | --- | --- | --- | --- | --- | --- |
| O=C(N[C@H]1c2ccccc2OC[C@H]1O)[C@H](Cc1ccccc1)C[C@H](O)CN1CCN(Cc2ccc(-c3ccccn3)o2)C[C@H]1C(=O)NCC(F)(F)F | 0.5 | 50 | 4 | 655 | 15 | 15 | 0.4 | 31 | 5200 | 0.7 | > 30000 | 29600 | ≤ 8 |  |  |  |  |  |  | AUC [6]: 0.4 µM·h; Clp [8]: 33.5 mL/min/kg; Cmax [9]: 0.9 µM |
| O=C(N[C@H]1c2ccccc2OC[C@H]1O)[C@H](Cc1ccccc1)C[C@H](O)CN1CCN(Cc2ccc(-c3cccnc3)o2)C[C@H]1C(=O)NCC(F)(F)F | 0.3 |  |  | 233 |  |  |  | 15 | 440 | 0.7 | > 30000 | 6400 | ≤ 8 | 0.03 | 41 | 0.2 | 25.2 | 2 | 0.1 | IC95 [19]: 15 nM |
| CC(C)(c1ccc(-c2ccncc2)o1)N1CCN(C[C@@H](O)C[C@@H](Cc2ccccc2)C(=O)N[C@H]2c3ccccc3OC[C@H]2O)[C@H](C(=O)NCC(F)(F)F)C1 | 0.3 |  |  | 19 | 12 |  | 0.1 |  | 10 | 1.2 | 410 | 360 | ≤ 8 | 0.05 | 70 |  | 22.5 |  | 11.3 | AUC [24]: 9.9 µM·h; Cmax [25]: 4.4 µM; bioavailability [26]: 100%; bioavailability [27]: 90%; half-life [28]: 91 min; Cmax [29]: 7.3 µM; CL/F [30]: 20.4 mL/min/kg |
| CC(C)(c1cc2cnccc2o1)N1CCN(C[C@@H](O)C[C@@H](Cc2ccccc2)C(=O)N[C@H]2c3ccccc3OC[C@H]2O)[C@H](C(=O)NCC(F)(F)F)C1 | 5.8 |  |  |  | 62 | 62 | 1.6 | 250 |  | 5.2 |  |  | ≤ 8 |  |  |  |  |  |  |  |
| O=C(N[C@H]1c2ccccc2OC[C@H]1O)[C@H](Cc1ccccc1)C[C@H](O)CN1CCN(Cc2ccc(-c3ccncc3)o2)C[C@H]1C(=O)NCC(F)(F)F | 0.6 |  |  | 133 | 31 | 31 | 0.8 | 15 | 320 | 1.3 | 5500 | 530 | ≤ 8 | 0.08 | 60 | 5.3 |  | 55 |  | CL/F [31]: 24.5 mL/min/kg; AUC [32]: 2.6 µM·h |
| CC(C)(C)NC(=O)[C@@H]1CN(Cc2cccnc2)CCN1C[C@@H](O)C[C@@H](Cc1ccccc1)C(=O)N[C@H]1c2ccccc2C[C@H]1O.O |  | 28 | 72 |  | > 1000 | > 1000 |  | > 1000 |  |  |  |  | 50 |  |  |  |  |  |  | AUC [33]: 12.5 µM·h; CL/F [34]: 16 mL/min/kg |
